# High-throughput results deposited in PubChem BioAssay by Broad Institute.
# SR-BI DiI inh – blocks mouse SR-BI lipid uptake from DiI-HDL; ldlA[mSR-BI] CHO cells, DiI-HDL uptake fluorescence, 3 h; inhibition, % at 12.5 µM; 320,000 tested, 0.96% active; AID 488896;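 active = mean replicate inhibition of at least 70% and a set share of replicates each scoring 70 or more; inconclusive = meets just one of the two criteria; inactive = fails both criteria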
# Target sequence (Q61009 whole entry, looked up): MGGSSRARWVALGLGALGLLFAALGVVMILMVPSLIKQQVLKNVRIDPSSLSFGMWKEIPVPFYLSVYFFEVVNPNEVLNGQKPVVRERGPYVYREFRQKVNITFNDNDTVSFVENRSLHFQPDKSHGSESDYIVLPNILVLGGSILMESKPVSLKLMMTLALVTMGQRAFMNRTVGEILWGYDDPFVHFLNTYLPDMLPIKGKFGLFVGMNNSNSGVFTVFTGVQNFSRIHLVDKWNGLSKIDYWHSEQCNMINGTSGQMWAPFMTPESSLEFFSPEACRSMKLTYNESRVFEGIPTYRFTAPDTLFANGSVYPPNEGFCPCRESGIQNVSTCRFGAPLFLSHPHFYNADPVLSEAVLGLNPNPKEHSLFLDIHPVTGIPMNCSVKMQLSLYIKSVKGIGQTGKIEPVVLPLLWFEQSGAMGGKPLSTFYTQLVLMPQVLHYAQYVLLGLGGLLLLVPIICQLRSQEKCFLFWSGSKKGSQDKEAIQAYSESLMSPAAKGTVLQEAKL
# PvdQ acylase – P. aeruginosa PvdQ acylase inhibition; 340,000 tested, 0.063% active; AID 488965; inhibition, % at 10 µM; purified PvdQ acylase, fluorescence plate reader; in the data active = inhibition above about 30%, passing the limit was not always enough; inconclusive = no clear call, values can overlap the other calls
# dFosB activator – mouse delta FosB homodimer activation; P13346; purified delta FosB, TAMRA-CDK5 oligo fluorescence polarization; percent of positive-control signal above neutral wells; activation, % at 25 µM; 340,000 tested, 0.99% active; AID 493131;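 active = mean activation above about 17%, with every replicate also reaching it, limit read from the data, passing the limit was not always enough; inconclusive = only one of the two conditions met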
# Xi reactivation – reactivates the inactive X chromosome in mouse fibroblasts. activation, % at 7.58 µM. AID 743238. 360,000 tested, 0.055% active. XiGFP mouse fibroblasts, % GFP-positive cells imaging, 3 d; cells co-treated with 5-aza-dC sensitizer; scaled so ellipticine positive control = 100%;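 active = mean normalized replicate activation at least 10% and every replicate at or above 10%; inconclusive = only one of the two criteria met; inactive = mean below 10% and not all replicates reach 10%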
#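 Material: SV40-immortalized XiGFP fibroblast cells, line 68-5-11 | Buffer or medium: DMEM containing 5-aza-dC | Dosing: One concentration, pinned | Times: 3 d treatment, 15 min room-temperature fixation | Controls: Ellipticine 6 µM positive control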
# rRNA inh HTS – inhibits bacterial ribosomal RNA function over humanized ribosomes; GFP signal change (wild-type ribosome), % (test concentration not listed); AID 720706; E. coli WT GFP vs humanized-ribosome RFP mutants, fluorescence, 24 h; hits give low values; DMSO median 0, no signal -100; 350,000 tested, 1.6% active;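 active = significant combined selectivity score with lowered wild-type GFP, culture density cut under 30%, mutant RFP and density less affected; inactive = any of these conditions unmet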
# SR-BI uptake up – enhances SR-BI lipid uptake from DiI-HDL. CHO ldlA[mSR-BI] cells, DiI-HDL uptake fluorescence, 3 h; 100 = double the neutral-control signal. activation, % at 12.5 µM. 320,000 tested, 0.096% active;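 active = mean replicate activation of at least 60% and every replicate at or above 60%; inconclusive = mean or all-replicate condition met, but not both; inactive = mean below 60% and not all replicates reaching 60%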
#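 system = CHO ldlA[mSR-BI] cells, LDL receptor-null, SR-BI overexpressing | medium = Ham's F12 with 0.5% BSA, HEPES 25 mM, pH 7.4 | probe or stimulus = DiI-HDL 10 µg/mL | compound dosing = single-point compound dose | incubation = compound exposure 3 h, 37 °C | technique = DiI fluorescence, bottom read | read-out = cell-associated DiI fluorescence as measure of HDL uptake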
# A number is an active result; – = inactive; ? = inconclusive; · = no result given. Hits are enriched below; roughly 2.6% of the tested compounds scored in any of these assays.
SMILES,SR-BI DiI inh,PvdQ acylase,dFosB activator,Xi reactivation,rRNA inh HTS,SR-BI uptake up
CCN1C(=O)S/C(=C/c2ccc(Sc3nc4ccccc4[nH]3)o2)C1=O,–,–,–,–,-23,–
CCCCn1nnc(NC(=O)c2ccc(-c3ccccc3[N+](=O)[O-])o2)n1,–,–,–,–,–,–
CCOc1cc(C(=O)OCc2cc(=O)n3c(C)csc3n2)ccc1OC,78,–,–,–,–,–
COc1ccc(-c2cc(C)no2)cc1S(=O)(=O)N1CCN(c2ccccn2)CC1,–,–,–,–,–,–
O=c1c(/C=N/O)c(Nc2ccccc2)nc2ccccn12,–,–,–,·,-19.8,–
CCOc1ccc(-c2nnn(CC(=O)NCc3ccc(OC)cc3)n2)cc1OCC,–,–,29,·,·,–
N#Cc1ccc(/C=C\c2nccc3c2[nH]c2ccccc23)cc1,–,–,?,–,–,–
CN(C)c1ccc(C2Nc3ccccc3C(=O)N2CCN2CCNC2=O)cc1 (configuration not stated),–,–,–,–,–,–
COc1ccc([N+](=O)[O-])cc1NC(=O)CC(c1ccccc1)c1ccccc1,–,–,–,–,–,–
Cc1[nH]n(-c2ccccc2)c(=O)c1/C=N/NC(=O)c1cccc([N+](=O)[O-])c1,111.8,–,–,·,·,–
COc1ccc(S(=O)(=O)N[C@@H]2CC[C@H](CC(=O)NCCc3ccccc3)O[C@@H]2CO)cc1,·,·,·,–,–,·
CCCOc1ccc(-c2c(C(=O)N/N=C/c3ccc(OCC)cc3)nnn2-c2nonc2N)cc1,–,–,–,–,–,–
COC(=O)c1cn(C(=O)c2ccc3c(c2)OCO3)c2ccccc12,·,·,·,–,–,·
O=C(c1cc(COc2ccc(F)cc2Cl)on1)N1CCSCC1,–,–,–,–,-36.7,–
CCn1c(C)c(C)c2cc(C(=O)N3CCc4ccccc4C3)ccc21,–,–,18.6,–,–,–
COc1ccc(/C=N\NC(=O)c2ccc(-c3ccccc3)cc2)c(OC)c1OC,75.4,–,–,–,–,·
O=C(CC1C(=O)NCCN1CCCc1ccccc1)NCCc1ccccc1Cl (configuration not stated),–,–,–,–,–,–
O=C(C[C@H]1CC[C@@H]2[C@H](COC[C@H](O)CN2C(=O)c2cnccn2)O1)NCc1ccc(Cl)cc1,·,·,·,–,–,·
CC(C)Oc1ccccc1/C=N/NC(=O)c1ccc(F)cc1,–,–,–,–,·,–
COc1ccc(Br)cc1C(=O)Nc1ccc(N2CCCC2)cc1,78,–,–,–,–,–
Cc1c(C(=O)N2CCN(c3ccccc3)CC2)oc2c1C(=O)CC(C)(C)C2,–,–,–,–,-23,–
CCN1C(=O)/C(=C\C=C2/C=CC=CN2CC)SC1=S,–,–,25,–,·,–
COc1cc(C(=O)N2CCCc3ccccc32)cc(OC)c1OC,–,–,–,·,·,–
CC(C)c1ccccc1OCC(=O)NCC(c1cccs1)N1CCOCC1 (configuration not stated),·,–,–,·,·,·
COc1ccc([C@H]2CC(=O)c3c(O)cc(O)cc3O2)cc1O,–,–,–,–,-23,–
SMILES,SR-BI DiI inh,PvdQ acylase,dFosB activator,Xi reactivation,rRNA inh HTS,SR-BI uptake up
COc1ccc(NC(=O)c2oc3ccccc3c2NC(=O)C2CCCO2)cc1OC (configuration not stated),–,–,–,–,-37,–
O=C(N/N=C/c1cccc(Oc2ccccc2)c1)c1ccncc1,–,–,–,–,-21,–
CCOC1=C2[C@H](c3ccc(CC)cc3)N(S(=O)(=O)c3ccc(C)cc3)C[C@H]2n2c(=O)n(-c3ccccc3)c(=O)n2C1,·,·,·,–,–,·
Cc1cc(NC(=O)c2ccc(C)s2)n(-c2nc3ccccc3[nH]2)n1,71.6,–,–,–,·,–
CCc1ccc(N=C2NC(=O)/C(=C/c3ccc(OCC(=O)O)c(OC)c3)S2)cc1,–,–,–,–,–,–
CC(C)Oc1ccc(C(=O)Nc2ccc(N3CCN(C(=O)c4ccco4)CC3)cc2)cc1,74,–,–,–,–,–
O=C(O)c1ccc(C2NCC(c3ccccc3Cl)c3c2[nH]c2ccccc32)cc1 (configuration not stated),–,–,–,–,-37,–
COc1ccc(C(=O)N/C(=C\c2cn(S(=O)(=O)N(C)C)c3ccccc23)C(=O)NCCCn2ccnc2)cc1,–,–,–,–,–,–
CCN1CCN(c2cc(C)c3cc(NC(=O)CCC(=O)Nc4ccc(OC)cc4OC)ccc3n2)CC1,–,–,–,–,–,–
O=C(COc1ccc(F)cc1)Nc1cc(S(=O)(=O)N2CCCCC2)ccc1N1CCCCC1,–,–,–,–,–,–
COc1ccc(-c2c(C#Cc3ccsc3)c3cc(-c4ccc5[nH]ccc5c4)ccc3n2C)cc1,–,–,17.2,–,–,–
CN1C(=O)c2cc(NC(=O)c3ccc(Cl)cc3)ccc2OC[C@H]2O[C@@H](CC(=O)NCc3cccc(F)c3)CC[C@H]21,·,·,·,–,–,·
O=[N+]([O-])c1ccccc1CSc1ccccn1,–,–,–,–,–,–
COCc1cc(C)nc(OCC(=O)N/N=C/c2ccc(-c3cc([N+](=O)[O-])ccc3C)o2)c1C#N,–,–,–,·,·,–
COc1ccc(Cn2c(SCc3ccc(C)cc3)nc3cc(OC)c(OC)cc3c2=N)cc1Cl,–,–,58.8,·,·,–
CC(C)(C)C(=O)/C=c1\s/c(=C\c2ccc(-c3ccc([N+](=O)[O-])cc3)o2)c(=O)n1CC(=O)NC(N)=O,–,–,–,110,·,–
O=C(C[C@@H]1C[C@H]2c3cc(NC(=O)C4CCOCC4)ccc3O[C@H]2[C@@H](CO)O1)NCc1ccc2c(c1)OCO2,·,·,·,–,–,·
COC(=O)c1cc2c(n1S(=O)(=O)c1ccc(C)cc1)C(=O)C(=O)c1[nH]cc(C(=O)OCc3ccccc3)c1-2,88.2,–,–,·,·,–
COc1cc(/C=N/NC(=O)c2ccc(-c3ccccc3)cc2)cc(OC)c1OC,–,–,?,–,·,–
CC[n+]1c(/C=C/N(C)c2ccccc2)oc2ccccc21,–,–,–,–,-18.9,–
Cn1c(C(=O)NCC2CCCO2)cc2c(=O)n(C)c3ccccc3c21 (configuration not stated),–,–,–,–,–,–
CC(=O)N1c2c(cc(Br)cc2S(=O)(=O)N2CCOCC2)CC1C (configuration not stated),–,–,–,·,·,–
Cc1ccc(C(=O)Nc2ccc(N3CCN(C)CC3)cc2)cc1,–,–,–,–,–,–
CCC1S/C(=N\S(=O)(=O)c2cccs2)N(C2CCCCC2)C1=O (configuration not stated),–,–,–,·,·,–
O=C(Nc1ccc(S(=O)(=O)N2CCCC2)cc1)c1cccc(OC(F)F)c1,–,–,–,–,–,–
